# Yeast lifespan up: extends the lifespan of yeast. S. cerevisiae growth with nicotinamide, OD615; deaD strain in restrictive glucose medium. inhibition of the nicotinamide effect, % at 10 µM. 130,000 tested, 0.68% active;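 active = inhibition above a set limit, placed 3 SD over the median of all compounds, cut at about 26% in these data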
#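 System: DeaD-strain S. cerevisiae / Buffer or medium: CSMM-D, restrictive glucose (dextrose) synthetic minimal medium / Probe or stimulus: nicotinamide, 1.5 mM, co-present with compound / Compound: one concentration, 10 µM, DMSO 0.25% / Incubation: 48 h compound exposure at 30 °C, humidified / Technique: optical density (absorbance) at 615 nm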
# BB579 growth dn: yeast BB579 growth reduction in restrictive medium; inhibition, % at 10 µM; S. cerevisiae BB579 growth, OD615, 48 h; AID 804; 140,000 tested, 0.51% active;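 active = inhibition above a set limit, 3 SD over the mean compound inhibition, cut at about 44% in these data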
#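 System: DeaD yeast strain BB579; buffer or medium: CSMM-D dextrose restrictive medium; technique: OD at 615 nm; schedule: 4 h cell preincubation, 48 h compound exposure, 30 °C humidified; doses: single 10 µM dose; controls: amphotericin B 10 µg/mL, positive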
# PostGolgi ctrl: inhibits growth of the yeast control strain; 98,000 tested, 5% active; efflux-deficient yeast background strain, growth absorbance A615, 16 h; inhibition, % at 10 µM
# PostGolgi yeast: growth inhibition of a yeast mutant, post-Golgi transport screen; post-Golgi transport phenotypic cell assay; 98,000 tested, 0.9% active; inhibition, % at 10 µM;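 also: yeast cells grown in 1536-well plates; yeast grown about 18 h at 30C before absorbance read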
# Hits are given with their value; - = inactive; . = no result given. The entries come from a sample that favours hits as a whole. Rule as the data show it, unless noted: active = inhibition above about 30%; inactive = the rest.
SMILES,Yeast lifespan up,BB579 growth dn,PostGolgi ctrl,PostGolgi yeast
CCn1c(CSc2nnc(-c3ccoc3C)n2C)nc2cc(S(=O)(=O)N(C)C)ccc21,-,-,38,-
CCOC(=O)c1sc(=S)n(-c2cc(F)ccc2F)c1N,-,45.2,-,-
COc1cc2c(cc1NC(=S)Nc1cccc(C(F)(F)F)c1)oc1ccccc12,-,-,-,-
Cc1cc(C)cc(NC(=S)NC(=O)CCN2C(=O)c3ccccc3C2=O)c1,-,-,92,87
O=C(NCc1ccco1)c1sc(=S)n2c1[nH]c(=O)c1ccccc12,-,-,32,-
O=C(CCC1CCCCC1)NCc1ccncc1,-,-,-,-
O=C(O)C(Cc1ccccc1)N1C(=O)/C(=C/c2ccccc2)SC1=S (configuration not stated),33,-,.,.
COc1ccc(C2C(C#N)=C3NC(=O)c4c(sc5c4CCCCC5)N3C3=C2C(=O)CC(C)(C)C3)cc1 (configuration not stated),-,-,36,-
O=C(O)C(Cc1ccccc1)N1C(=O)c2ccccc2C1=O (configuration not stated),-,-,-,-
Cn1c(-c2ccc(C(C)(C)C)cc2)n[nH]c1=S,-,-,-,-
CCN(CC)S(=O)(=O)c1ccc(NS(=O)(=O)CC23CCC(CC2=O)C3(C)C)cc1 (configuration not stated),-,-,.,.
Cn1c(=O)c(C(=O)CSc2nncs2)c(N)n(Cc2ccccc2)c1=O,-,-,-,-
COCCCn1c(SCC(=O)Nc2nc3ccccc3s2)nnc1-c1ccoc1C,.,-,.,.
Cc1ccccc1OCCCCn1cnc2ccccc21,-,-,36,-
Clc1ccc(Cn2ncc3c(NCc4ccco4)ncnc32)c(Cl)c1,-,-,39,-
Cc1cc(C)n(C(=O)CCCCCCCCC(=O)n2nc(C)cc2C)n1,-,-,-,-
Cc1cc(C)n(C(=O)c2ccc(NC(=O)C3COc4ccccc4O3)cc2)n1 (configuration not stated),-,-,33,-
CCNC(=O)N1CCNC(=O)C1CC(=O)OC (configuration not stated),-,-,31,-
CCOc1ccccc1NC(=O)c1ccccc1-c1nc(-c2ccccc2OC)no1,-,-,-,-
O=C(COc1ccccc1)Nc1nnc(-c2ccc3c(c2)CCCC3)o1,-,-,31.2,-
S=c1[nH]nc(-c2ccncc2)n1Cc1ccco1,-,-,-,-
COc1ccc(-c2nnc(SCC(=O)NCc3cccs3)n2CC(C)C)cc1,-,-,-,-
CC(=O)c1ccc(-n2nncc2C(C)(C)C)cc1,-,-,33,-
CC1CCCN(Cc2cnc(Cl)s2)C1 (configuration not stated),-,-,41,-
COc1ccccc1NC(CC(=O)c1ccccc1)C(=O)OCC(=O)c1ccc(F)cc1 (configuration not stated),-,-,.,.
SMILES,Yeast lifespan up,BB579 growth dn,PostGolgi ctrl,PostGolgi yeast
CCC(C)Sc1nnc(CSc2nc3nc(C)cc(C)n3n2)o1 (configuration not stated),-,-,-,-
CCN(CC)C(=O)CN1C(=O)C2(OCC(C)(c3ccccc3)CO2)c2ccccc21 (configuration not stated),-,-,31,-
CCCCCCOC(=O)Sc1nc2ccccc2o1,-,81,-,34
COc1ccc(F)cc1S(=O)(=O)NC1CCCC1,-,-,-,-
CCC(C)N(C(=O)Cn1nnc2ccccc21)C(C(=O)Nc1ccc(F)cc1)c1cccc(OC)c1 (configuration not stated),-,-,-,-
COc1ccc(C(=O)Nc2c(Cl)cc(Cl)cc2C(=O)NCCN2CCOCC2)cc1,.,-,.,.
Cc1ccc(OCCCC(=O)Nc2ccc(Br)cc2)cc1,-,-,-,-
CCOc1ccc2nc(NC(=O)c3ccc(OCC4CCCO4)cc3)sc2c1 (configuration not stated),-,-,.,.
CCOC(=O)c1c(C)oc2cc(Br)c(OC(=O)N3CCOCC3)cc12,-,-,-,-
CCOC(=O)c1c(CN2CCN(Cc3ccccc3)CC2)n(C)c2cc(Br)c(OC)cc12,-,-,73,-
COc1ccc(NC(=O)CC2C(=O)N(c3ccc(F)cc3)C(=S)N2NC(=O)c2ccccc2)cc1 (configuration not stated),-,-,.,.
COC(=O)Cn1cc(/C=N/NC(=O)c2ccc(C#N)cc2F)c2ccccc21,-,-,40,-
c1ccc(Nc2nc(N3CCCC3)nc(N3CCCC3)n2)cc1,-,-,70,-
CC1=CC(C)(C)N(C(=O)CSc2nnc(-c3ccc(C)cc3)o2)c2ccc(C)cc21,-,-,-,-
O=C(c1cnn2c(C(F)F)cc(C3CC3)nc12)N1CCCC1,107,-,-,-
Cc1ccc2[nH]c3c(N4CCOCC4)ncnc3c2c1,-,-,-,-
COC(=O)n1c(=O)oc2cc(S(=O)(=O)N3CCOCC3)ccc21,-,-,-,-
Cc1ccc(C2N(c3ccc(Cl)c(Cl)c3)C(=O)C3CCCN32)o1 (configuration not stated),-,-,-,40
O=C(NC12CC3CC(CC(C3)C1)C2)C12CC3CC(C1)CC(n1cnc(Cl)n1)(C3)C2,-,-,45,-
CCOC(=O)c1ccc(/C=C2/C=C(c3ccccc3)N(c3ccc(Cl)c(C(=O)O)c3)C2=O)cc1,-,-,.,.
CC1(O)N(Cc2ccccc2)C(=O)OC12CCCCC2 (configuration not stated),-,-,46,-
CN(C)CCNC(=O)COc1ccc(Cl)cc1Cl,-,-,.,.
Cc1nn(Cc2ccccc2)c(C)c1NC(=O)c1cc(-c2ccco2)on1,-,-,-,-
O=C(NC(=S)Nc1ccc(Cl)cn1)C(c1ccccc1)c1ccccc1,-,-,34,-
Cc1cc(-n2c(C)cc(C(=O)CSc3nnc4sc5ccccc5n34)c2C)no1,-,-,-,-
SMILES,Yeast lifespan up,BB579 growth dn,PostGolgi ctrl,PostGolgi yeast
O=C(Nc1nnc(-c2ccc3c(c2)CCCC3)o1)c1ccccc1Cl,-,-,-,88
Cc1ccc(C(=O)c2cn[nH]c2-c2cc(Cl)ccc2O)cc1,-,-,38,-
COCCCn1c(SCc2cccc(C(F)(F)F)c2)nc2cc(OC)c(OC)cc2c1=N,-,-,42,-
CCN1CCN(Cc2c(O)c(Cl)cc3c(C)cc(=O)oc23)CC1,-,-,-,-
CC(C)Cn1c(=O)c(C(=O)NCc2ccccn2)c(O)c2ccccc21,-,-,31,-
Cc1cc(C)nc(Sc2c(C)nn(-c3ccccc3)c2C)n1,-,-,-,-
COc1ccc(Cc2nn3c(-c4cc(OC)c(OC)c(OC)c4)nnc3s2)cc1,-,-,35.5,-
CC(C)C(=O)NS(=O)(=O)c1ccc(N)cc1,-,-,-,-
Cc1cc(C(=O)N[C@H](c2ccccc2)[C@@]2(C)C[C@@H]2[C@@H](C)C(=O)Nc2ccc3ccccc3c2)n(C)n1,-,-,.,.
CCN(CC)S(=O)(=O)c1ccc(N2CCOCC2)c(NC(=O)C(=O)c2c(-c3ccccc3)cc3ccccn23)c1,-,-,98,72
COc1ccc(-c2cnn3c(N)c(S(=O)(=O)C(C)(C)C)cnc23)cc1,30,-,-,-
CCOc1cc(C(=O)Nc2ccccc2F)cc(Br)c1OCC,-,-,.,.

# Screening results from PubChem BioAssay.
